MrgX1 ag – human MrgX1 receptor agonism, primary screen; B-score at 10 µM; MrgX1-HEK293 cells, Fluo-4 calcium fluorescence, agonist mode; stronger effect = higher value; Q96LB2; 310,000 tested, 0.44% active;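 active means calcium response B-score plate-corrected fluorescence ratio at least 3 library SD, with starting fluorescence B-score inside 5 SD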
Target sequence (Q96LB2 whole entry, looked up): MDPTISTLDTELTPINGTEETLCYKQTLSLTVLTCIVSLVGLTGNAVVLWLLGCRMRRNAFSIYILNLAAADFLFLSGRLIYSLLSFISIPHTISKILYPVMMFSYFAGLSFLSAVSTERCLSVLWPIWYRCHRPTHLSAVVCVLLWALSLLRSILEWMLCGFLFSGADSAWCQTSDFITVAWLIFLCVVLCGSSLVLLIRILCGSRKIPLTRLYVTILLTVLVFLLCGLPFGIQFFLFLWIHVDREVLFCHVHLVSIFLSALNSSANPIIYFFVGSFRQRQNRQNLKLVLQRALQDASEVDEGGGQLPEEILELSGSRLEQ
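Assay system: MrgX1-expressing HEK293 cells / Amount: fifteen thousand cells per well / Doses: test compound in the initial addition of three / Timing: cells plated overnight, dye loaded 0.5 h 37 °C, 0.5 h room temperature / Technique: kinetic calcium dye fluorescence, Fluo-4 NW / Control set: positive and negative controls per plate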
MrgX1 antagonist – human MrgX1 receptor antagonism, primary screen; Q96LB2; MRGX1-HEK293 calcium flux, Fluo-4, BAM8-22 antagonism; stronger effect = lower value; B-score at 10 µM; 310,000 tested, 1.3% active;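 active means calcium-response B-score plate-corrected more than 3 library SD below zero, starting fluorescence within 5 deviations, no agonist response on first addition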;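 further: peak minus trough fluorescence over baseline after final BAM8-22 challenge near maximal dose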
RGS4 act – RGS4 potentiation or activation; 310,000 tested, 0.92% active; HEK293 M3R/inducible RGS4, carbachol calcium flux Fluo4; stronger effect = lower value; B-score at 10 µM;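 active means B-score of the integrated calcium signal more than 4 SD below the library mean, with starting fluorescence not abnormally high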;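 further: negative B-score means reduced calcium response which marks RGS4 activation or potentiation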
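Material: Inducible-RGS4 HEK293 cells carrying M3 receptor; also added: carbachol at ECmax as muscarinic agonist stimulus; incubation: compound preincubation 20 min at room temperature before agonist; signal: Fluo4-AM (2 µM) calcium-flux fluorescence, kinetic read; measure: integrated calcium ratio converted to B score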
RGS4 block – human RGS4 inhibition; HEK293 M3R/RGS4 inducible, Fluo-4 calcium flux; stronger effect = higher value; triggered by carbachol at its EC20; B-score at 10 µM; 310,000 tested, 0.45% active; P49798;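 active means B-score, a plate-corrected calcium signal, over three deviations above library mean, with baseline fluorescence within five deviations of library mean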;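 further: RGS4 expression induced by doxycycline in cells with stable M3 receptor; B-score is computed from the integrated fluorescence ratio over baseline after carbachol; higher B-score means a larger calcium signal and so more RGS4 inhibition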
MrgX1 allo act – human MrgX1 positive allosteric modulation, primary screen | Q96LB2 | MrgX1-HEK293, Fluo-4 calcium flux, FDSS; stronger effect = higher value | B-score at 10 µM | 310,000 tested, 0.63% active | AID 588675;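 active means plate-corrected calcium response at least 3 library SD above typical, normal starting fluorescence, not activating the receptor alone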;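 further: compound read alongside a low EC10 to EC30 dose of BAM8-22 agonist; peak minus trough fluorescence over baseline measured at the second addition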
RGS4 block valid – RGS4 inhibitor validation; shares compounds with RGS4 block; HEK293 M3R/RGS4, carbachol calcium Fluo-4 fluorescence; carbachol added at its EC20; 0 = buffer wells, 100 = carbachol control; calcium response, % at 10 µM; 1,700 tested, 65% active;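 active means duplicate-averaged calcium response above the buffer-only control mean plus 5 SD of those controls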;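 further: integrated fluorescence ratio F max minus min over baseline F0; higher response in RGS4-induced cells means RGS4 inhibition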
RGS4 uninduced – counter-screen for RGS4 inhibitors: effect in non-induced cells. shares compounds with RGS4 block. HEK293 M3R non-induced, carbachol calcium Fluo-4; submaximal (EC20) carbachol stimulus; buffer wells 0%, carbachol control wells 100%. activity (percent), % at 10 µM. 1,900 tested, 20% active; call rule not given here;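 further: RGS4 induction absent so cells express M3R without RGS4; higher means more calcium signal and flags a non-specific hit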
RGS4 inh ctr2 – second counter-screen for RGS4 inhibitors: non-induced cells without carbachol; shares compounds with RGS4 block; HEK293 M3R/RGS4 non-induced, Fluo-4 calcium, no carbachol; normalised: buffer wells 0%, carbachol wells 100%; calcium response (agonist-mode artifact), % at 10 µM; 1,900 tested, 22% active; AID 493001;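 active means duplicate-averaged calcium rise in uninduced cells above buffer wells' mean plus 5 SD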
* marks the source's active call; other numbers are inactive results; i = inactive; / = no result given. This is a sample that favours compounds with a hit; in the whole collection about 3.5% have one here.

SMILES | MrgX1 ag | MrgX1 antagonist | RGS4 act | RGS4 block | MrgX1 allo act | RGS4 block valid | RGS4 uninduced | RGS4 inh ctr2
O=C1Cc2ccccc2C(=O)N1c1ccccc1 | i | i | i | 5.6* | i | 5.0%* | i | i
O=C(O)/C(=C\c1cccc(OCc2ccccc2)c1)c1ccc(F)cc1 | i | i | i | i | i | / | / | /
O=C(Nc1ccncc1)c1cc(-c2cccc(Br)c2)nc2ccccc12 | i | i | i | i | i | / | / | /
Cc1ccc(-c2cc(-c3ccc(F)cc3)c(C#N)c(N)n2)o1 | 27* | i | i | i | i | i | i | i
S=C(Nc1ccccc1)Nc1nc2ccccc2n1CCOc1ccc(Cl)cc1 | i | i | i | 6.2* | i | 16%* | 34%* | i
N#C/C(=C\c1ccccc1[N+](=O)[O-])c1nc(C2CC2)cs1 | i | i | i | i | i | / | / | /
COc1cc(SC)ccc1C(=O)N(Cc1ccccc1)c1ccccn1 | i | i | i | i | i | / | / | /
Cc1ccc(-c2nc3ccccc3[nH]2)cc1NC(=O)c1ccc2c(c1)OCO2 | i | i | i | i | i | / | / | /
CCn1cc(C(=O)N[C@@H](C)C(=O)NCCCO)c(=O)c2cc3c(cc21)OCO3 | i | i | i | i | i | / | / | /
O=C1COc2ccc(C(=O)CCl)cc2N1 | i | i | i | 13* | i | 66%* | 58%* | 9.5%*
CCCCOc1ccc(Br)cc1CSC(=N)N | / | / | i | i | / | / | / | /
CN(CC(=O)Nc1ccc(Cl)c(C(F)(F)F)c1)C(=O)Cc1c[nH]c2ccccc12 | i | i | i | 5.9* | i | 18%* | i | i
CCOC(=O)[C@@H]1[C@H]2COc3ccc(Br)cc3[C@H]2N2C(=O)N(c3cccc(Cl)c3)C(=O)[C@]12C | i | i | i | i | i | i | i | i
O=C1/C(=C/c2ccncc2)CCC/C1=C\c1ccncc1 | / | / | i | 24* | / | 107%* | i | i
N#Cc1ccccc1Cn1cc(/C=C/[N+](=O)[O-])c2ccccc21 | i | i | i | 36* | i | 186%* | i | 52%*
CCS(=O)(=O)NCCNc1ccc([N+](=O)[O-])cc1 | i | i | i | i | i | / | / | /
COc1ccc(C(=O)NCCN2C(=O)S/C(=C\c3cccnc3)C2=O)cc1[N+](=O)[O-] | i | i | i | i | i | i | i | i
COc1cc(C(C(=O)NC2CCCCC2)N(C(=O)Cc2c[nH]c3ccccc23)c2ccc(C)cc2)cc(OC)c1OC (stereo unspecified) | i | i | i | i | i | i | i | i
C(=N\Nc1nc(-c2ccccc2)cs1)/c1cccnc1 | i | i | i | i | i | i | i | i
O=c1[nH]c(Cc2ccccc2)nc2c1oc1ccccc12 | i | i | i | i | i | / | / | /
S=C(NC1CCCCC1)N(CCc1ccccc1)CCc1ccccc1 | i | i | i | i | i | / | / | /
O=C(CCN1CCOCC1)c1ccccc1 | i | i | i | i | i | i | 36%* | 23%*
COc1ccc(NS(=O)(=O)c2cn(C)cn2)c(OC)c1 | i | i | i | i | i | / | / | /
CC1CN(c2ccc(Cl)cc2[N+](=O)[O-])CCN1S(C)(=O)=O (stereo unspecified) | i | i | i | i | i | / | / | /
O=C(CCNc1ccc(F)cc1)c1ccco1 | i | i | i | 5.4* | i | 11%* | i | i
CCC(C)Nc1nc2c(c(=O)[nH]c(=O)n2C)n1CCC(C)C (stereo unspecified) | i | i | i | i | i | i | i | i

Source: PubChem BioAssay
